Experimental data from publication PMC12024519 (Science Advances, 2025).

What was measured:
[1] = tested on: EZH2; experiment: AKT-mediated phosphorylation of EZH2, phospho-AKT substrate antibody; format: cell-based, Human; settings: 5 μM I-BRD9, 16 h, HEK293T transfected with HA-EZH2
Summary of the method: (§1)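 Cells grown in DMEM with 10% FBS, penicillin/streptomycin, at 37°C and 5% CO2; HEK293T transfected with Lipofectamine/Plus. Cells rinsed in ice-cold PBS and lysed in Triton buffer (40 mM Hepes pH 7.4, 150 mM NaCl, 1% Triton X-100) or EBC buffer (50 mM Tris pH 7.5, 0.5% NP-40) with protease/phosphatase inhibitors. 1000–3000 μg lysate incubated with agarose-conjugated antibody 3–4 h at 4°C; beads washed five times in NETN; SDS-PAGE immunoblot.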

[2] = tested on: AKT1 PH and KD domains; experiment: interaction of AKT1 PH and KD domains in HEK293T cells; format: cell-based, Human; settings: 5 μM I-BRD9, 16 h
[3] = tested on: AKT; experiment: immunoblot of AKT activation; format: cell-based; settings: 5 μM I-BRD9, MDA-MB-231, indicated times
Summary of the method: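 MDA-MB-231 cells kept in DMEM with 10% FBS, penicillin/streptomycin, 37°C, 5% CO2. After treatment, cells washed with ice-cold PBS and lysed in Triton or EBC buffer containing protease/phosphatase inhibitors. Protein quantified by Bio-Rad assay; equal lysate amounts run on SDS-PAGE and transferred to PVDF. Blots probed with pT308-AKT, pS473-AKT, pan-AKT, pGSK-3β and GSK-3β antibodies diluted 1:1000–1:10,000 in TBST/5% milk.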

[4] = tested on: BRD9 and AKT1 interaction; experiment: co-immunoprecipitation of Myc-BRD9 and HA-AKT1 in HEK293T cells; format: cell-based, Human; settings: 5 μM, 24 hours
[5] = tested on: H3K27me3; experiment: immunoblot of H3K27me3; format: cell-based
[6] = tested on: MDA-MB-231 cells; experiment: RNA-seq of treated MDA-MB-231 cells; format: cell-based, human; settings: for shared down-regulated genes (I-BRD9 and ipatasertib) / shared up-regulated genes (I-BRD9 and ipatasertib): 5 μM I-BRD9 or 1 μM ipatasertib, Q value < 0.05; for hallmark gene sets significantly enriched among the 186 shared genes: MSigDB, genes shared by I-BRD9 and ipatasertib; for common down-regulated genes significantly marked by H3K27me3: of 116 genes common to I-BRD9 and ipatasertib, epidecodeR
[7] = tested on: BRD9-BD; experiment: in vitro biotin-peptide pull-down with GST-BRD9-BD; format: binding; settings: immunoblot; for relative affinity of BRD9-BD for R391me2s vs H4R3me2s: biotin-labeled peptides, pull-down with GST-BRD9-BD
[8] = tested on: MDA-MB-231 cells; experiment: RT-qPCR of select common genes in MDA-MB-231 cells; format: cell-based; settings: n = 3 biological replicates
[9] = tested on: Tudor domain of SND1; experiment: biotin-peptide pull-down with GST-SND1-Tudor; format: binding; settings: compared to BRD9-BD, immunoblot
[10] = tested on: BRD9-3Mut; experiment: biotin-peptide pull-down with Myc-BRD9-3Mut; format: binding; settings: Myc-BRD9-3Mut from HEK293T WCL; immunoblot
[11] = tested on: Tudor domain of SMN; experiment: biotin-peptide pull-down with GST-SMN-Tudor; format: binding; settings: compared to BRD9-BD, immunoblot
[12] = tested on: SMARCA2/4; experiment: immunoblot of SMARCA2/4 depletion; format: cell-based; settings: 0.1 μM, 16 hours, MDA-MB-231
Summary of the method: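 Cells grown at 37°C, 5% CO2 with 10% FBS: MDA-MB-231 and MCF-7 in DMEM, BT-549 and T-47D in RPMI 1640. After washing in ice-cold PBS, cells were lysed in Triton (pH 7.4) or EBC (pH 7.5) buffer with protease and phosphatase inhibitors. Equal protein was resolved by SDS-PAGE, transferred to PVDF and probed with primary antibodies at 1:1000–1:10,000 in TBST/5% milk.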

[13] = tested on: AKT; experiment: immunoblot of AKT phosphorylation in HEK293T cells; format: cell-based, Human; settings: 0.1 μM, 0-6 h
[14] = tested on: BRD9 interaction with AKT1; experiment: co-immunoprecipitation of BRD9 and AKT1 in MDA-MB-231 cells; format: cell-based; settings: 0.1 μM, 16 hours
Summary of the method: as §1

CCn1cc(-c2cccc(C(F)(F)F)c2)c2sc(C(=N)NC3CCS(=O)(=O)CC3)cc2c1=O [I-BRD9]
AKT-mediated phosphorylation of EZH2 [1]: largely blocked AKT-mediated phosphorylation of EZH2 | interaction between PH and KD domains, I-BRD9 [2]: enhance the interaction between the PH and KD domains | AKT activation, I-BRD9 [3]: diminished AKT activation in a time-dependent manner | effect on BRD9 and AKT1 interaction in cells [4]: markedly impaired BRD9 and AKT1 interaction in cells | H3K27me3, I-BRD9 combined with AKT1 depletion ([5]; 5 μM I-BRD9, 16 h, AKT1-depleted MDA-MB-231): did not further induce H3K27me3 | H3K27me3 induction by I-BRD9 upon overexpression of myr-AKT1 ([5]; 5 μM I-BRD9, 16 h, MDA-MB-231 stably expressing Myr-AKT1 (fig. S6J)): largely suppressed H3K27me3 induction | H3K27me3 signal, I-BRD9 ([5]; MDA-MB-231 (Fig. 5D) and MDA-MB-436 (0, 1, 5 μM, fig. S6C), 16 h): markedly enhanced H3K27me3 signal | shared down-regulated genes (I-BRD9 and ipatasertib) ([6]; 16 hours): 116 genes | shared up-regulated genes (I-BRD9 and ipatasertib) ([6]; 16 hours): 70 genes | hallmark gene sets significantly enriched among the 186 shared genes [6]: Nine | common down-regulated genes significantly marked by H3K27me3 [6]: Seventy-five | effect on AKT1-R391me2s peptide binding of BRD9-BD in vitro ([7]; 5 μM I-BRD9, pull-down): blocked the AKT1-R391me2s peptide binding of BRD9-BD in vitro | mRNA of shared genes in hallmark pathways, I-BRD9 ([8]; 5 μM I-BRD9, 16 hours): transcriptionally repressed

Biotin-Ahx-GLLKKDPKQ(Rme2s)LGGGSEDA [R391me2s]
binding of Tudor domain of SND1 to R391me2s [9]: much weaker or no binding | binding of BRD9-3Mut to AKT1-R391me2s peptide [10]: incapable of binding | binding of Tudor domain of SMN to R391me2s [11]: much weaker or no binding | relative affinity of BRD9-BD for R391me2s vs H4R3me2s [7]: greater affinity for R391me2s than H4R3me2s

Nc1cc(C(F)(F)F)c(-c2cc(N3CCOCC3)nc(N3CCOCC3)n2)cn1 [BKM120]
H3K27me3 level, BKM120 ([5]; 0, 1, 5 μM, 16 h, MDA-MB-231): elevated

CC(C)NC[C@@H](C(=O)N1CCN(c2ncnc3c2[C@H](C)C[C@H]3O)CC1)c1ccc(Cl)cc1 [ipatasertib]
H3K27me3 level, ipatasertib ([5]; 0, 1, 5 μM, 16 h, MDA-MB-231): elevated | share of AKT-down-regulated genes that are common with I-BRD9 ([6]; 1 μM ipatasertib, 16 hours): 59% | share of AKT-up-regulated genes that are common with I-BRD9 ([6]; 1 μM ipatasertib, 16 hours): 32% | shared down-regulated genes (I-BRD9 and ipatasertib) ([6]; 16 hours): 116 genes | shared up-regulated genes (I-BRD9 and ipatasertib) ([6]; 16 hours): 70 genes | hallmark gene sets significantly enriched among the 186 shared genes [6]: Nine | common down-regulated genes significantly marked by H3K27me3 [6]: Seventy-five | mRNA of shared genes in hallmark pathways, ipatasertib ([8]; 1 μM ipatasertib, 16 hours): transcriptionally repressed

O=c1cc(N2CCOCC2)oc2c(-c3ccccc3)cccc12 [LY294002]
H3K27me3 level, LY294002 ([5]; 0, 10, 20 μM, 16 h, MDA-MB-231): elevated

H4R3me2s: Biotin-H4R3me2s peptide, ANASPEC AS-65424
relative affinity of BRD9-BD for R391me2s vs H4R3me2s [7]: greater affinity for R391me2s than H4R3me2s

Cc1ncsc1-c1ccc([C@H](C)NC(=O)[C@@H]2C[C@@H](O)CN2C(=O)[C@@H](NC(=O)CN2CCN(c3cc(-c4ccccc4O)nnc3N)CC2)C(C)(C)C)cc1 [AU-15330]
depletion of SMARCA2/4 [12]: depletion of SMARCA2/4 | AKT phosphorylation, AU-15330 [13]: minor effects | H3K27me3, AU-15330 ([5]; 0.1 μM, 0-6 h, HEK293T): minor effects | effect on BRD9 interaction with AKT1 [14]: minimal effects on BRD9 interaction with AKT1

CC[C@H](C)n1cc(C)c2c(C(=O)NCc3c(C)cc(C)[nH]c3=O)cc(-c3ccc(N4CCNCC4)nc3)cc21 [GSK126]
effect on H3K27me3 elevation caused by loss of BRD9 ([5]; 5 μM GSK126, 16 h, MDA-MB-231, sgBRD9): completely blocked | effect on I-BRD9-enhanced H3K27me3 ([5]; GSK126 with I-BRD9, 16 h, MDA-MB-231 (fig. S6D)): suppressed | transcription of common genes of BRD9 and AKT ([8]; 5 μM GSK126, 48 hours): increased the transcription of common genes of BRD9 and AKT
